For 37 sequences, folding enthalpy and Tm results are on record in the array DNA melting data of Ke et al. (doi:10.1101/2024.01.08.574731).

Data set [1] can be described thus: folding enthalpy; higher = less favourable; fluorescence melt of hairpins on a sequencing array, two-state fit. As to conditions: sodium 0.088 M. Put shortly:
(§1)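 Bootstrapped two-state fits yielded melting temperature and folding enthalpy for library hairpins. Cy3 fluorescence, with annealed Cy3 and quencher oligos, was imaged on a sequenced MiSeq flow cell in 50 mM Na-HEPES pH 8.0, 25 mM NaCl in 2.5 °C steps up to 60 °C, and normalised to pre-quench Cy3 and to control constructs. Four replicates were combined by inverse variance, and fitted temperatures were raised by 9.35 °C to match UV melts.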

The nature of data set [2]: melting temperature; fluorescence melt of hairpins on a sequencing array, two-state fit, raised by 9.35 °C to match UV melts. The following applies: sodium 0.088 M. The method in brief:
as §1

As for GATCCCAGGGGGGATC ((((((....)))))), the folding enthalpy in data set [1] was -32.3 kcal/mol. For the same sequence, the Tm in data set [2] worked out at 59.2 °C.

As for GATCTTATTTAAGATC ((((((....)))))), the folding enthalpy in data set [1] was -38.8 kcal/mol. The Tm in data set [2] turned out to be 46.4 °C.

As for GGTGCCGGAAACGGCATC (.(((((....))))).), the folding enthalpy in data set [1] is -15.1 kcal/mol. In data set [2], the Tm was found to be 62.4 °C.

With GGGAGTGGAAACGCTTCC ((.((.(....).)).)), the folding enthalpy in data set [1] was -20.7 kcal/mol. Further, in data set [2], the Tm turned out to be 39 °C.

Consider GATCTAAGCCTAGATC ((((((....)))))), for which, in data set [1], the folding enthalpy is -31.9 kcal/mol. The Tm in data set [2] worked out at 39.1 °C.

Consider GGGAAGCGAAAGCTGCCC (((.(((....))).))), for which, in data set [1], the folding enthalpy is -23.2 kcal/mol. The Tm in data set [2] was found to be 65.2 °C.

For GAATGGCGAAAGCCTTC (((.(((....)))))), the folding enthalpy in data set [1] is -11.9 kcal/mol. Moreover, the Tm in data set [2] was determined as 41.1 °C.

GCCGCCTCGAAAGAGGGC (((..(((....)))))): in data set [1], the folding enthalpy is -8.74 kcal/mol. Moreover, the Tm in data set [2] was found to be 51.1 °C.

In the case of GCTTGCGAAAGCAGGAGC ((((((....)))..))), the folding enthalpy in data set [1] was -14.3 kcal/mol. Besides, the Tm in data set [2] is 51.4 °C.

For GATCTGCACTCAGATC ((((((....)))))), the folding enthalpy in data set [1] was -34.1 kcal/mol. Moreover, the Tm in data set [2] is 48.9 °C.

As for GTGCGAGAAATCGCAC ((((((....)))))), the folding enthalpy in data set [1] is -28 kcal/mol. The Tm in data set [2] is 68.2 °C.

On to GGTGCCGAAAGGCTAACC ((((((....)))..))), for which the folding enthalpy in data set [1] was -15.3 kcal/mol. Besides, in data set [2], the Tm came to 50.7 °C.

For the sequence GCGCAAGGAAACTCGCGC ((((.((....)).)))), the folding enthalpy in data set [1] is -36.1 kcal/mol. Further, the Tm in data set [2] is 54.6 °C.

With GACGACGAAAGTCTGTC ((((((....))).))), the folding enthalpy in data set [1] is -24.4 kcal/mol. For the same sequence, the Tm in data set [2] came to 51.4 °C.

GGACGTGGAAACACACCC ((..(((....)))..)): the folding enthalpy in data set [1] is -7.91 kcal/mol. Besides, the Tm in data set [2] came out at 25 °C.

Turning to GTCGGCGGAAACGTCGGC (.((.((....)).)).), the folding enthalpy in data set [1] was -35.5 kcal/mol. The Tm in data set [2] is 54 °C.

With GGAAGGGGAAACTCTTCC (((((.(....).))))), the folding enthalpy in data set [1] was -39.7 kcal/mol. Also, the Tm in data set [2] came out at 46.3 °C.

Turning to GACGGAGGAAACTCCACC (..((((....))))..), the folding enthalpy in data set [1] is -10.4 kcal/mol. Moreover, the Tm in data set [2] worked out at 26.4 °C.

With GAGTCGACGAAAGTCCTC (((..(((....)))))), the folding enthalpy in data set [1] was -9.8 kcal/mol. The Tm in data set [2] turned out to be 26.6 °C.

Regarding GAAGAGGAAACTCTTC ((((((....)))))), the folding enthalpy in data set [1] was -34.2 kcal/mol. Besides, the Tm in data set [2] came to 48.3 °C.

Consider GCAGCGCGAAAGCGTGC (((.(((....)))))), for which the folding enthalpy in data set [1] is -14 kcal/mol. The Tm in data set [2] worked out at 62.2 °C.

With GGCATTGGAAACAGTGCC ((((.((....)).)))), the folding enthalpy in data set [1] is -43 kcal/mol. The Tm in data set [2] turned out to be 52.2 °C.

Consider GGATGCGAAAGCATTCC ((((((....))).))), for which, in data set [1], the folding enthalpy was -16.9 kcal/mol. In data set [2], the Tm came to 55.9 °C.

Turning to GATCAACAACTTGATC ((((((....)))))), the folding enthalpy in data set [1] is -35.1 kcal/mol. Besides, in data set [2], the Tm came to 38.4 °C.

For the sequence GTCACAGGAAACCGTGAC (((((.(....).))))), the folding enthalpy in data set [1] was -30.3 kcal/mol. For the same sequence, the Tm in data set [2] was determined as 49.1 °C.

As to GCAAAGCGAAAGCGTGGC ((.(.((....)).).)), the folding enthalpy in data set [1] is -15.9 kcal/mol. Further, the Tm in data set [2] came to 50.6 °C.

As to GCGGGAGGAAACCCCCGC (((((.(....).))))), the folding enthalpy in data set [1] was -37.9 kcal/mol. The Tm in data set [2] came to 60.2 °C.

On to GTTTGCGGAAACGCAAGC (.(((((....))))).), for which the folding enthalpy in data set [1] is -23.4 kcal/mol. The Tm in data set [2] is 54.6 °C.

Regarding GATCATCCGCATGATC ((((((....)))))), in data set [1], the folding enthalpy was -35.9 kcal/mol. Also, in data set [2], the Tm is 47.8 °C.

With GGTAACTCGAAAGAGACC (((..(((....)))))), the folding enthalpy in data set [1] was -14.5 kcal/mol. Moreover, the Tm in data set [2] came out at 31.3 °C.

Consider GTCTCTCGAAAGAGGGAC (((.(((....))).))), for which, in data set [1], the folding enthalpy is -36.1 kcal/mol. For the same sequence, the Tm in data set [2] was 55.5 °C.

Turning to GCCGAGCGAAAGCTATGC ((..(((....)))..)), the folding enthalpy in data set [1] is -12.5 kcal/mol. Also, in data set [2], the Tm was 38.8 °C.

As for GGGGTTCGAAAGAAGCCC (((.(((....))).))), the folding enthalpy in data set [1] is -41.5 kcal/mol. Besides, the Tm in data set [2] was 66.3 °C.

CGCTCGGAAACGAGAGCG ((((((....)))..))): the folding enthalpy in data set [1] is -25.7 kcal/mol. For the same sequence, the Tm in data set [2] was found to be 52.2 °C.

On to GATCTTAGCCAAGATC ((((((....)))))), for which the folding enthalpy in data set [1] is -32.2 kcal/mol. The Tm in data set [2] came to 43.1 °C.

GGAACCCGAAAGGGATCC (((.(((....))).))): the folding enthalpy in data set [1] is -28 kcal/mol. In data set [2], the Tm stood at 54.5 °C.

As to GCTGCAGGAAACTGTAGC (((.(((....))).))), the folding enthalpy in data set [1] was -34.3 kcal/mol. The Tm in data set [2] came to 52 °C.
